Measured values reported in ChEMBL document CHEMBL4028872, “Structure-Activity Relationship, Pharmacological Characterization, and Molecular Modeling of Noncompetitive Inhibitors of the Betaine/γ-Aminobutyric Acid Transporter 1 (BGT1)” (J Med Chem, 2017).

Assays:
Format in all cases: cell-based
[1] = target: Sodium- and chloride-dependent GABA transporter 1 (Homo sapiens, UniProt P30531)
[2] = target: T1, Sodium- and chloride-dependent betaine transporter (Homo sapiens, UniProt P48065); assay: Inhibition of human BGT1 expresses in tsA201 cells assessed as reduction in [3H]GABA uptake after 3 mins by scintillation counting method
T1 sequence (P48065 whole entry): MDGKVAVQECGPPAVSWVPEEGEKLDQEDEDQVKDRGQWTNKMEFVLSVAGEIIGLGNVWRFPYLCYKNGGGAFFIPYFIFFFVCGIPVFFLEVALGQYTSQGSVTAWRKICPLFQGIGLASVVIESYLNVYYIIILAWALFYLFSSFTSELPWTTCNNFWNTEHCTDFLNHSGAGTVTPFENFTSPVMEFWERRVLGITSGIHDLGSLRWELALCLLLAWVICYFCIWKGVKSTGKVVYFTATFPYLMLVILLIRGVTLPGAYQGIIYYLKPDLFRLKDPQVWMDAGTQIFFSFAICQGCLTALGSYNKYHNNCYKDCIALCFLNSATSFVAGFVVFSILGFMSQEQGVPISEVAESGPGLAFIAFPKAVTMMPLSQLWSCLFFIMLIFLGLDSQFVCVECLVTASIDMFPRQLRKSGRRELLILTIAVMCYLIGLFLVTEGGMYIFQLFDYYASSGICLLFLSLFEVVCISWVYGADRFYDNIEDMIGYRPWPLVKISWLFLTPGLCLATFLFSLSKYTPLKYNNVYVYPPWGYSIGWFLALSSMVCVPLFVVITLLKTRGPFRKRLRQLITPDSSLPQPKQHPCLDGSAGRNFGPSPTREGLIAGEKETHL
Method in brief: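 tsA201 cells transiently transfected with wild-type or mutant human BGT1 (PolyFect) were plated about 24 h before assay. Three ice-cold washes followed, then scintillation counting.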

[3] = target: T2, Sodium- and chloride-dependent GABA transporter 3 (Homo sapiens, UniProt P48066); assay: Inhibition of human GAT3 expresses in tsA201 cells assessed as reduction in [3H]GABA uptake after 3 mins by scintillation counting method
T2 sequence (P48066 whole entry): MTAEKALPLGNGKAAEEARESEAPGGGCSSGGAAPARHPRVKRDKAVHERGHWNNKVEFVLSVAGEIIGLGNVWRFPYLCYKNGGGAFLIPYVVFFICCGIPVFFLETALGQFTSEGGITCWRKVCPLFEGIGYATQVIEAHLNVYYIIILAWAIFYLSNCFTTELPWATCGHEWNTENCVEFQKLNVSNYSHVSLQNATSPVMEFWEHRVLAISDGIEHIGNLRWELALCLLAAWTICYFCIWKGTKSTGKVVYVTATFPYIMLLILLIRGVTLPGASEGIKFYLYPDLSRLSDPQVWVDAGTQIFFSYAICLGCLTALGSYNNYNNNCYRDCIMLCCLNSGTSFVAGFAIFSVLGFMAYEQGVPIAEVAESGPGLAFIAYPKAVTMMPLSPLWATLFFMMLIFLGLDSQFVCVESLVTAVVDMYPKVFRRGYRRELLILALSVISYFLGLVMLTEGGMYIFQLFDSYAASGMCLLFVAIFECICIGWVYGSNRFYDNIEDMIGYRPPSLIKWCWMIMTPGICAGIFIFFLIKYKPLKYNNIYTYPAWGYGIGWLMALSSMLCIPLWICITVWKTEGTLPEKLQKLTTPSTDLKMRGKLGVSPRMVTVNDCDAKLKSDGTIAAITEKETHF
Method in brief: (§1)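 Wild-type human GAT transiently expressed in tsA201 cells via pcDNA5/FRT and PolyFect. Uptake of 30 nM [3H]GABA was run for 3 min at 37 °C in HBSS/20 mM HEPES with 1 mM CaCl2 and 1 mM MgCl2, pH 7.4, across a range of test concentrations. Ice-cold washes were followed by scintillation counting. IC50 was obtained by sigmoidal variable-slope fitting, reported as mean pIC50 ± S.E.M.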

[4] = target: T3, Sodium- and chloride-dependent GABA transporter 2 (Homo sapiens, UniProt Q9NSD5); assay: Inhibition of human GAT2 expresses in tsA201 cells assessed as reduction in [3H]GABA uptake after 3 mins by scintillation counting method
T3 sequence (Q9NSD5 whole entry): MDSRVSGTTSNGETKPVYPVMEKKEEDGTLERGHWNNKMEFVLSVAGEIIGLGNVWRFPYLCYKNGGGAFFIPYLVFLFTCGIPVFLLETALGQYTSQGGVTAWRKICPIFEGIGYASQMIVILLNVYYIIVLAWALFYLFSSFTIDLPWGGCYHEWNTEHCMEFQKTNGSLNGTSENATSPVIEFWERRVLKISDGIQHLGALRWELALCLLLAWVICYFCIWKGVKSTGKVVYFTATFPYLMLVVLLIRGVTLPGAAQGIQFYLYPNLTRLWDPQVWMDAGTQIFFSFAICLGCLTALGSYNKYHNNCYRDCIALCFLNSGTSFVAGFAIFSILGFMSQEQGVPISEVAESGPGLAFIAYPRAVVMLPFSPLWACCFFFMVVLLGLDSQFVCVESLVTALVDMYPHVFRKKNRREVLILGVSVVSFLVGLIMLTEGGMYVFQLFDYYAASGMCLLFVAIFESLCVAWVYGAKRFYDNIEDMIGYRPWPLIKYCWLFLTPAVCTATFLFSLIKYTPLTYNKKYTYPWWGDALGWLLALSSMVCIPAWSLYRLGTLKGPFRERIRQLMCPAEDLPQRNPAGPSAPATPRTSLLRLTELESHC
Method in brief: as §1

Sodium- and chloride-dependent GABA transporter 1, sequence (P30531 whole entry): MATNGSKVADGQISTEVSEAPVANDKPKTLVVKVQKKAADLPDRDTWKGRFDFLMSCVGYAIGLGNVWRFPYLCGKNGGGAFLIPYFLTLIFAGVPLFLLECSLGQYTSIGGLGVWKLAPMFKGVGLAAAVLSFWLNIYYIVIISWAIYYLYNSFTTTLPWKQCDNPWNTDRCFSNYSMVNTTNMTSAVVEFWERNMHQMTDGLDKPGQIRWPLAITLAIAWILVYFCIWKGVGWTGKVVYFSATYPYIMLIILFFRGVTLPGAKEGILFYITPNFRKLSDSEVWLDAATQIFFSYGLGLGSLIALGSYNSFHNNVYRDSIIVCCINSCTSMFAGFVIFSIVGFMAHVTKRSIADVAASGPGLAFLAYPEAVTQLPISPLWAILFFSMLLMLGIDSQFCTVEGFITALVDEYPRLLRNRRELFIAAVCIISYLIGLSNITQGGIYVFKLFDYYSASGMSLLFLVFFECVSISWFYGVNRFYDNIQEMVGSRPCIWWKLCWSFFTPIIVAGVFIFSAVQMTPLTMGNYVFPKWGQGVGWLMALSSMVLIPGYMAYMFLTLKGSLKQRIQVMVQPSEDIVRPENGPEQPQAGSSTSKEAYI

| SMILES | IC50 ([1]; read-out: IC50) [µM] | IC50 ([2]; read-out: IC50) [µM] | IC50 ([3]; read-out: IC50) [µM] | IC50 ([4]; read-out: IC50) [µM] | IC50 [1] [µM] | IC50 [2] [µM] | IC50 [3] [µM] | IC50 [4] [µM] |
| --- | --- | --- | --- | --- | --- | --- | --- | --- |
| O=C(NC1CCN(Cc2ccccn2)CC1)c1ccc(Cl)cc1Cl | > 1000 | > 1000 | > 1000 | > 1000 |  |  |  |  |
| O=C(NC1CCN(Cc2ccncc2)CC1)c1ccc(Cl)cc1Cl | > 1000 | > 1000 | > 1000 | > 1000 |  |  |  |  |
| O=C(NC1CCN(Cc2ccccc2)CC1)c1ccc2ccccc2c1 |  |  |  |  | > 100 | 15 | > 100 | 23 |
| O=C(NC1CCN(Cc2ccccc2)CC1)c1ccc2c(c1)OCO2 |  |  |  |  | > 100 | 42 | > 100 | 63 |
| N#Cc1ccc(CN2CCC(NC(=O)c3ccc(Cl)cc3Cl)CC2)cc1 | > 50 | > 50 | > 50 | > 50 |  |  |  |  |
| CCOP(=O)(CCCN1CCC(NC(=O)c2ccc(Cl)cc2Cl)CC1)OCC | > 1000 | > 1000 | > 1000 | > 1000 |  |  |  |  |
| CCN1CCC(NC(=O)c2ccc(Cl)cc2Cl)CC1 | > 1000 | > 1000 | > 1000 | > 1000 |  |  |  |  |
| CC(C)C(=O)NC1CCN(Cc2ccccc2)CC1 | > 1000 | > 1000 | > 1000 | > 1000 |  |  |  |  |
| O=C(NC1CCN(Cc2ccc3ccccc3n2)CC1)c1ccc(Cl)cc1Cl | > 50 | > 50 | > 50 | > 50 |  |  |  |  |
| O=C(CN1CCC(NC(=O)c2ccc(Cl)cc2Cl)CC1)c1ccccc1 | > 100 | > 100 | > 100 | > 100 |  |  |  |  |
| O=C(NC1CCN(Cc2ccc([N+](=O)[O-])cc2)CC1)c1ccc(Cl)cc1Cl | > 100 | > 100 | > 100 | > 100 |  |  |  |  |
| N#Cc1ccccc1CN1CCC(NC(=O)c2ccc(Cl)cc2Cl)CC1 | > 50 | > 50 | > 50 | > 50 |  |  |  |  |
| O=C(NC1CCN(Cc2ccccc2[N+](=O)[O-])CC1)c1ccc(Cl)cc1Cl | > 100 | > 100 | > 100 | > 100 |  |  |  |  |
| O=C(NC1CCNCC1)c1ccc(Cl)cc1Cl | > 1000 | > 1000 | > 1000 | > 1000 |  |  |  |  |
| CN1CCC(NC(=O)c2ccc(Cl)cc2Cl)CC1 | > 1000 | > 1000 | > 1000 | > 1000 |  |  |  |  |
| O=C(O)CN1CCC(NC(=O)c2ccc(Cl)cc2Cl)CC1 | > 1000 | > 1000 | > 1000 | > 1000 |  |  |  |  |
| O=C(NC1CCN(C/C=C/c2ccccc2)CC1)c1ccc(Cl)cc1Cl | > 100 | > 100 | > 100 | > 100 |  |  |  |  |
| CC(C)(C)OC(=O)CN1CCC(NC(=O)c2ccc(Cl)cc2Cl)CC1 | > 1000 | > 1000 | > 1000 | > 1000 |  |  |  |  |
| O=C(NC1CCN(Cc2ccccc2)CC1)c1cccc(C(F)(F)F)c1 | > 500 | 170 | > 500 | > 500 |  |  |  |  |
| O=C(NC1CCN(Cc2ccccc2)CC1)c1ccccc1 | > 1000 | 290 | > 1000 | > 1000 |  |  |  |  |
| N#CCCCN1CCC(NC(=O)c2ccc(Cl)cc2Cl)CC1 | > 1000 | > 1000 | > 1000 | > 1000 |  |  |  |  |
| O=C(NC1CCN(Cc2ccc3ccccc3c2)CC1)c1ccc(Cl)cc1Cl | > 50 | > 50 | > 50 | > 50 |  |  |  |  |
| COc1cccc(C(=O)NC2CCN(Cc3ccccc3)CC2)c1OC | > 500 | 91 | > 500 | > 500 |  |  |  |  |
| COC(=O)c1ccc(CN2CCC(NC(=O)c3ccc(Cl)cc3Cl)CC2)cc1 | > 100 | > 100 | > 100 | > 100 |  |  |  |  |
| CCOc1ccccc1C(=O)NC1CCN(Cc2ccccc2)CC1 | > 500 | 180 | > 500 | > 500 |  |  |  |  |
| O=C(NC1CCN(Cc2cccnc2)CC1)c1ccc(Cl)cc1Cl | > 1000 | > 1000 | > 1000 | > 1000 |  |  |  |  |
| O=C(NC1CCN(Cc2ccccc2)CC1)c1ccc(F)cc1 | > 300 | 100 | > 300 | > 300 |  |  |  |  |
| CCCN1CCC(NC(=O)c2ccc(Cl)cc2Cl)CC1 | > 1000 | > 1000 | > 1000 | > 1000 |  |  |  |  |
| C#CCN1CCC(NC(=O)c2ccc(Cl)cc2Cl)CC1 | > 1000 | > 1000 | > 1000 | > 1000 |  |  |  |  |
| O=C(NC1CCN(Cc2ccc(I)cc2)CC1)c1ccc(Cl)cc1Cl | > 100 | > 100 | > 100 | > 100 |  |  |  |  |
